Measurements from article PMC4496304 (Environmental science & technology, 2015).
Entries after “also recorded” stand apart in the source; their conditions may differ. Counter-ions that a name gives are not always drawn. Like-named read-outs stand apart in the source and are kept apart here. Marks after values point to notes of the source that are not given here.

Experiments:
[1] = Stability of 4-PCB 11 sulfate in rat urine; assay type: in vitro ADME; conditions: 24 hours at 25 °C (experiments not shown)
[2] = assay type: in vivo, male Sprague-Dawley rats
Outline: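 Single tail-vein injection in male rats (247 ± 8 g, 7-day acclimatization): 2 mM dosing solution in 5% (v/v) DMSO/sterile saline, 575 μg/kg; vehicle-injected controls. Killed by CO2 and cervical dislocation ~3 min, 1 h or 24 h post-dose (n = 6). Feces and intestinal contents came from rats held 24 h in metabolism cages. Tissues homogenized in 4 volumes water (liver: 20% acetonitrile). Analysis by negative-ion LC-ESI-MS/MS with internal standard.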

[3] = test system: human transthyretin; conditions: cited from earlier work
[4] = PCB 11 and its metabolites, rat, cited from earlier work
[5] = 3min, iv 575 μg/kg, assuming total dose 142 μg
[6] = 24 hours, iv 575 μg/kg, assuming total dose 142 μg
[7] = 1 hour, iv 575 μg/kg, assuming total dose 142 μg

In the case of `O=S(=O)(O)Oc1ccc(-c2cccc(Cl)c2)cc1Cl` [4-PCB 11 sulfate, 3,3′-dichloro-4′-sulfooxy-biphenyl], the “Stability in rat urine” value [1] is reported as “stable”, the “Fraction of 4-PCB 11 sulfate not recoverable” value ([2]; 1 hour, all samples examined) is reported as “about two thirds” and the “4-PCB 11 sulfate concentrations in tissues and fluids examined” value ([2]; after 24 hours of exposure) is reported as “below the LOD”. The “Observable 4-PCB 11 sulfate levels as fraction of the initial dose” value ([2]; after one hour) was “about one third”, the “4-PCB 11 sulfate in bile” value ([2]; bile collected during 1 hour after injection, bile duct-cannulated rats, iv) was 34 ± 3.9 µg and the “Fluid or Tissue (ml or g): brain, exposed animals” value ([2]; brain weight, exposed rats) was 1.69 ± 0.07 ml or g. For the same compound, the “% of total dose in brain” value [2, 5] was 0.6 ± 0.2%, the “4-PCB 11 sulfate in brain” value ([2]; 3min, iv 575 μg/kg, rat) was 0.8 ± 0.3 µg and the “4-PCB 11 sulfate in brain” value ([2]; 1 hour, iv 575 μg/kg, rat, detectable only in three samples) was 0.9 ± 0.9 ^c μg. The “% of total dose in brain” value [2, 6] was 0%, the “4-PCB 11 sulfate in brain” value ([2]; 24 hours, iv 575 μg/kg, rat) was “< LOD” and the “% of total dose in feces” value ([2]; feces, 24 hours, iv 575 μg/kg, assuming total dose 142 μg) was 0%. The “4-PCB 11 sulfate in feces” value ([2]; feces, 24 hours, iv 575 μg/kg, rat) was “did not contain detectable levels; also recorded: undetectable; also recorded: < LOD”, the “% of total dose in intestinal contents” value ([2]; intestinal contents, 24 hours, iv 575 μg/kg, assuming total dose 142 μg) was 0% and the “4-PCB 11 sulfate in intestinal contents” value ([2]; intestinal contents, 24 hours, iv 575 μg/kg, rat) was “did not contain detectable levels; also recorded: undetectable; also recorded: < LOD”. For the same compound, the “Fluid or Tissue (ml or g): kidneys, exposed animals” value ([2]; kidneys weight, exposed rats) was 1.86 ± 0.16 ml or g, the “% of total dose in kidneys” value [2, 5] was 8.7 ± 2.4% and the “4-PCB 11 sulfate in kidneys” value ([2]; 3min, iv 575 μg/kg, rat) was 12 ± 3.4 µg. The “% of total dose in kidneys” value [2, 7] was 1.1 ± 0.5%, the “4-PCB 11 sulfate in kidneys” value ([2]; 1 hour, iv 575 μg/kg, rat) was 1.6 ± 0.7 µg and the “% of total dose in kidneys” value [2, 6] was 0%. The “Fluid or Tissue (ml or g): liver, exposed animals” value ([2]; liver weight, exposed rats) was 10.6 ± 0.94 ml or g, the “% of total dose in liver” value [2, 5] was 47 ± 15% and the “4-PCB 11 sulfate in liver” value ([2]; 3min, iv 575 μg/kg, rat) was 67 ± 21 µg. The “% of total dose in liver” value [2, 7] was 2 ± 1%, the “4-PCB 11 sulfate in liver” value ([2]; 1 hour, iv 575 μg/kg, rat) was 2.9 ± 1.4 µg and the “% of total dose in liver” value [2, 6] was 0%. For the same compound, the “4-PCB 11 sulfate in liver” value ([2]; 24 hours, iv 575 μg/kg, rat) was “< LOD”, the “Fluid or Tissue (ml or g): lungs, exposed animals” value ([2]; lungs weight, exposed rats) was 1.3 ± 0.18 ml or g and the “% of total dose in lungs” value [2, 5] was 3.9 ± 1%. The “4-PCB 11 sulfate in lungs” value ([2]; 3min, iv 575 μg/kg, rat) was 5.6 ± 1.4 µg, the “% of total dose in lungs” value [2, 7] was 0.4 ± 0.4% and the “4-PCB 11 sulfate in lungs” value ([2]; 1 hour, iv 575 μg/kg, rat) was 0.6 ± 0.6 µg. The “% of total dose in lungs” value [2, 6] was 0%, the “4-PCB 11 sulfate in lungs” value ([2]; 24 hours, iv 575 μg/kg, rat) was “< LOD” and the “Blood brain barrier crossing (detection in brain tissue)” value ([2]; rat, iv) was “ability to cross the blood brain barrier”. The “Organ weights, exposed versus control animals” value ([2]; rat, iv 575 μg/kg) was “no significant differences”, the “% of total dose in serum” value ([2]; 3min, iv 575 μg/kg, assuming total dose 142 μg per animal) was 35 ± 8.5% and the “4-PCB 11 sulfate in serum” value ([2]; 3min post-injection, iv 575 μg/kg, rat) was 50 ± 12 µg. For the same compound, the “% of total dose in serum” value [2, 7] was 2.1 ± 1.2%, the “4-PCB 11 sulfate in serum” value ([2]; 1 hour, iv 575 μg/kg, rat) was 3.0 ± 1.6 µg and the “% of total dose in serum” value [2, 6] was 0%. For the same compound, the “4-PCB 11 sulfate in serum” value ([2]; 24 hours, iv 575 μg/kg, rat) was “< LOD”, the “% of total dose in urine” value ([2]; urine, 24 hours collection, iv 575 μg/kg, assuming total dose 142 μg) was 3.7 ± 1.8% and the “4-PCB 11 sulfate in urine” value ([2]; urine, 24 hours collection, iv 575 μg/kg, rat) was 5.3 ± 2.5 µg. The “Affinity for transthyretin (T4 binding sites)” value [3] was “affinity comparable to the physiological ligand, thyroxine; also recorded: among the most potent ligands”.
For `Clc1cccc(-c2cccc(Cl)c2)c1` [PCB 11, 3,3′-dichlorobiphenyl], the “t1/2 clearance from liver” value ([4]; liver) is listed as 2.1 h, the “t1/2 clearance from lungs” value ([4]; lungs) is listed as 1.9 h and the “t1/2 clearance from serum” value ([4]; serum) is listed as 1.8 h.
